The source made the active and inactive calls. The rule behind the calls is not given here.
How the values were obtained:
Mu-type opioid receptor [1] = target: T1, Mu-type opioid receptor (Homo sapiens, UniProt P35372); experiment: Displacement of [3H]DAMGO from human mu opioid receptor expressed in CHO cells after 60 mins by liquid scintillation counting; assay type: cell-based
[2] = target: Delta-type opioid receptor (Homo sapiens, UniProt P41143); experiment: Displacement of [3H]naltrindole from human delta opioid receptor expressed in CHO cells after 3 hrs by liquid scintillation counting; assay type: cell-based
How it was run: (§1)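 Membranes from CHO cells stably expressing one human opioid receptor, incubated at 25 °C in 50 mM Tris-HCl pH 7.5 with radioligand: [3H]DAMGO 0.25 nM (60 min), [3H]U69,593 1 nM (60 min), [3H]naltrindole 0.2 nM (3 h). […] Filtered on glass fibre (PEI-soaked for kappa), washed, scintillation counted; IC50 by log-probit fit, Ki via Cheng–Prusoff.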

[3] = target: T2, Kappa-type opioid receptor (Homo sapiens, UniProt P41145); experiment: Displacement of [3H]U69593 from human kappa opioid receptor expressed in CHO cells after 60 mins by liquid scintillation counting; assay type: cell-based; how it was run: as §1
Mu-type opioid receptor [4] = target: T1, Mu-type opioid receptor; experiment: Agonist activity at human mu opioid receptor expressed in CHO cells assessed as stimulation of [35S]GTPgammaS binding; assay type: functional, cell-based
Mu-type opioid receptor [5] = target: T1, Mu-type opioid receptor; experiment: Agonist activity at human mu opioid receptor expressed in CHO cells assessed as maximal stimulation of [35S]GTPgammaS binding relatiev to DAMGO; assay type: functional, cell-based
How it was run: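 12 concentrations of each compound incubated with CHO cells expressing the mu receptor; [35S]GTPγS binding stimulation measured, maximal stimulation taken as Emax.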

Mu-type opioid receptor [6] = target: T1, Mu-type opioid receptor; experiment: Antagonist activity at human mu opioid receptor expressed in CHO cells assessed as inhibition of DAMGO-stimulated [35S]GTPgammaS binding; assay type: functional, cell-based
[7] = target: T2, Kappa-type opioid receptor; experiment: Agonist activity at human kappa opioid receptor expressed in CHO cells assessed as stimulation of [35S]GTPgammaS binding; assay type: functional, cell-based
How it was run: (§2)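 Agonist mode: 12 concentrations of each compound incubated with CHO cells expressing the receptor named in the line; agonist-stimulated [35S]GTPγS binding measured.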

[8] = target: T2, Kappa-type opioid receptor; experiment: Agonist activity at human kappa opioid receptor expressed in CHO cells assessed as maximal stimulation of [35S]GTPgammaS binding relatiev to U50488; assay type: functional, cell-based; how it was run: as §2
[9] = target: T2, Kappa-type opioid receptor; experiment: Antagonist activity at human kappa opioid receptor expressed in CHO cells assessed as inhibition of U50488-stimulated [35S]GTPgammaS binding; assay type: functional, cell-based
Homo sapiens = species: Homo sapiens; experiment: Selectivity ratio of Ki for human delta opioid receptor to Ki for human kappa opioid receptor
[10] = Chemical stability at pH 7.4 buffer assessed as hydrolysis half life; assay type: physicochemical
[11] = Chemical stability assessed as hydrolysis half life in presence of porcine liver esterase; assay type: ADME; settings: pig, isolated protein
Mu-type opioid receptor [12] = target: T1, Mu-type opioid receptor; experiment: Antagonist activity at human mu opioid receptor expressed in CHO cells assessed as inhibition of DAMGO-stimulated [35S]GTPgammaS binding at 10 uM; assay type: functional, cell-based

T1 sequence (P35372 whole entry): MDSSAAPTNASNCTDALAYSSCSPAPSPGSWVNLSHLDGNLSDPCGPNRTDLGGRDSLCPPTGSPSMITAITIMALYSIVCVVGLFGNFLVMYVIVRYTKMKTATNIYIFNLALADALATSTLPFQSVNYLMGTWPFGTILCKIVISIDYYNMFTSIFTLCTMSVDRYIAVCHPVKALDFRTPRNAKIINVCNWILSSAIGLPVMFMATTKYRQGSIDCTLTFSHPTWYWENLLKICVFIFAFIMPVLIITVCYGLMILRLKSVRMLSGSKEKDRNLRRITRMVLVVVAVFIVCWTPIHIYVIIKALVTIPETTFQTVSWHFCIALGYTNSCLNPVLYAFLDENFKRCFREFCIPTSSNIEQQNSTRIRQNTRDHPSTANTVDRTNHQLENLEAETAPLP
Sequence of Delta-type opioid receptor (P41143 whole entry): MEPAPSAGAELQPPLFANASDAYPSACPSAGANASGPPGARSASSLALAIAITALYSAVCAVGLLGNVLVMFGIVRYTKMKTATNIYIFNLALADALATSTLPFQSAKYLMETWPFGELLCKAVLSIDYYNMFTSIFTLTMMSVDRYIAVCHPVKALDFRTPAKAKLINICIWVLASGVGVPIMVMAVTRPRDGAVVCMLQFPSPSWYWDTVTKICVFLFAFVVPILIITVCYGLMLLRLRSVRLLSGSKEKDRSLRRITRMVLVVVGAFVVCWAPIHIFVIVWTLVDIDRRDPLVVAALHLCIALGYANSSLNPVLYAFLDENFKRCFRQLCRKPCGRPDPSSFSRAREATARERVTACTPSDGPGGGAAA
T2 sequence (P41145 whole entry): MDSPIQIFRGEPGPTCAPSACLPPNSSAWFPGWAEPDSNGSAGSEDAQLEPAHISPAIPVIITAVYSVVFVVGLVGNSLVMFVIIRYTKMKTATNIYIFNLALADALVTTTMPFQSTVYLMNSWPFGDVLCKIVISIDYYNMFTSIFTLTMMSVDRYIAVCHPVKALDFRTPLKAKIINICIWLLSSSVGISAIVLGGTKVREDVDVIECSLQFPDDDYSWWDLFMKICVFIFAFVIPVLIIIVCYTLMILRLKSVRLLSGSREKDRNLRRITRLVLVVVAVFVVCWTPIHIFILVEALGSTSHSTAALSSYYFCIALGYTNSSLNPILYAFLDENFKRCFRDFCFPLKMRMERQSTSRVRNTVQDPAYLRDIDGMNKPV

Structure (SMILES) | Ki (Mu-type opioid receptor [1]) [nM] | Ki [2] [nM] | Ki [3] [nM] | EC50 (Mu-type opioid receptor [4]) [nM] | Emax (Mu-type opioid receptor [5]) [%] | Imax (Mu-type opioid receptor [6]) | IC50 (Mu-type opioid receptor [6]; cho) | EC50 [7] [nM] | Emax [8] [%] | IC50 [9] | Imax [9] | Ratio Ki (Homo sapiens) | IC50 (Mu-type opioid receptor [6]; read-out: IC50) [nM] | t1/2 [10] [h] | t1/2 [11] [h] | Imax (Mu-type opioid receptor [12]) [%]
O=C(O)CCCCCCCCC(=O)Oc1ccc2c(c1)[C@@]13CCCC[C@H]1[C@@H](C2)N(CC1CCC1)CC3 | 0.71 | 18 | 0.29 | 3 | 110 | inactive | Not Active | 2.8 | 75 | Not Active | inactive | – | – | – | – | –
C=CCN1CC[C@]23c4c5ccc(OC(=O)CCCCCCCCC(=O)Oc6ccc7c(c6)[C@@]68CCCC[C@H]6C(C7)N(CC6CCC6)CC8)c4O[C@H]2CCC[C@H]3[C@H]1C5 | 0.43 | 39 | 0.13 | 2 | 34 | 73% | – | 1.6 | 86 | Not Active | inactive | 300 | 25 | – | – | –
O=C(CCCCCCCCC(=O)Oc1ccc2c(c1)[C@@]13CCCC[C@H]1[C@@H](C2)N(CC1CCC1)CC3)Oc1ccc2c(c1)[C@@]13CCCC[C@H]1[C@@H](C2)N(CC1CCC1)CC3 | – | – | – | – | – | 44% | – | – | 65 | Not Active | inactive | 90 | – | 0.767 | 1.83 | –
CC(CCCCC(C)C(=O)Oc1ccc2c(c1)[C@@]13CCCC[C@H]1[C@@H](C2)N(CC1CCC1)CC3)C(=O)Oc1ccc2c(c1)[C@@]13CCCC[C@H]1[C@@H](C2)N(CC1CCC1)CC3 (stereo partly drawn) | 2.9 | 50 | 2.2 | – | – | – | – | – | – | – | – | 23 | – | 3.68 | 1.9 | –
CC(C)(CCCCCCC(C)(C)C(=O)Oc1ccc2c(c1)[C@@]13CCCC[C@H]1[C@@H](C2)N(CC1CCC1)CC3)C(=O)O | 47 | 390 | 18 | – | – | – | – | – | – | – | – | 22 | – | – | – | –
CC(C)(CCCCCCC(C)(C)C(=O)Oc1ccc2c(c1)[C@@]13CCCC[C@H]1[C@@H](C2)N(CC1CCC1)CC3)C(=O)OCc1ccccc1 | 8.6 | 210 | 4.7 | – | – | – | – | – | – | – | – | 45 | – | – | – | –
CC(CCCCCCC(C)C(=O)Oc1ccc2c(c1)[C@@]13CCCC[C@H]1[C@@H](C2)N(CC1CCC1)CC3)C(=O)O (stereo partly drawn) | 0.46 | 20 | 0.42 | 13 | 25 | – | Not Active | 4.9 | 58 | Not Active | inactive | 48 | – | – | – | 48
CC(CCCCCCC(C)C(=O)Oc1ccc2c(c1)[C@@]13CCCC[C@H]1[C@@H](C2)N(CC1CCC1)CC3)C(=O)Oc1ccc2c(c1)[C@@]13CCCC[C@H]1[C@@H](C2)N(CC1CCC1)CC3 (stereo partly drawn) | 0.95 | 37 | 0.62 | 7.1 | 26 | 50% | – | 7.3 | 54 | Not Active | inactive | 60 | 140 | 1.38 | 2.18 | –
CC(C)(CCCCCCC(C)(C)C(=O)Oc1ccc2c(c1)[C@@]13CCCC[C@H]1[C@@H](C2)N(CC1CCC1)CC3)C(=O)Oc1ccc2c(c1)[C@@]13CCCC[C@H]1[C@@H](C2)N(CC1CCC1)CC3 | 0.47 | 15 | 0.47 | 11 | 40 | 50% | – | 6.4 | 60 | Not Active | inactive | 32 | 81 | 1.68 | 1.67 | –
COC(=O)C(C)CCCCCCC(C)C(=O)Oc1ccc2c(c1)[C@@]13CCCC[C@H]1[C@@H](C2)N(CC1CCC1)CC3 (stereo partly drawn) | 1.7 | 42 | 0.94 | – | – | – | – | – | – | – | – | 45 | – | – | – | –
